Laboratory results: ChEMBL document CHEMBL1649139, “A novel gene, erm(41), confers inducible macrolide resistance to clinical isolates of Mycobacterium abscessus but is absent from Mycobacterium chelonae” (2009)
In brackets after ≈: the same amount, converted by molar mass.

Key:
Assay type in all cases: functional
[1] = tested on: Mycobacteroides abscessus; test: Antimicrobial activity against Mycobacterium abscessus isolate MC1028 at day 5 preincubated with 0.1 ug/ml erythromycin for 3 days by broth microdilution method
Method in brief: (§1)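 Clarithromycin MIC by CLSI-conforming broth microdilution. Before testing, cultures were preincubated for 3 days, either in medium alone or in clarithromycin or erythromycin (tested range 0.01–1 μg/ml). Preincubation ran for at least two generations, judged by turbidity increase. Plates were read on day 3 and on extended incubation at days 5 to 14.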

[2] = tested on: Mycobacteroides abscessus; test: Antimicrobial activity against Mycobacterium abscessus isolate MC1082 at day 5 by broth microdilution method; conditions: isolate MC1082, 120 h; method in brief: as §1
[3] = tested on: Mycobacteroides abscessus; test: Antimicrobial activity against Mycobacterium abscessus isolate MAB30 at day 5 preincubated with 0.1 ug/ml erythromycin for 3 days by broth microdilution method; method in brief: as §1
[4] = tested on: Mycobacteroides abscessus; test: Antimicrobial activity against Mycobacterium abscessus isolate MC1448 at day 3 preincubated with 0.1 ug/ml erythromycin for 3 days by broth microdilution method
Method in brief: (§2)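 Clarithromycin MIC by broth microdilution following CLSI guidelines. Before testing, organisms were preincubated for 3 days in medium alone or in clarithromycin or erythromycin (0.01–1 μg/ml), long enough for at least two generations judged by turbidity increase. MICs were read on day 3 and again on extended incubation out to day 14.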

[5] = tested on: Mycobacteroides abscessus; test: Antimicrobial activity against Mycobacterium abscessus isolate MC879 at day 9 by broth microdilution method; conditions: isolate MC879, 216 h
Method in brief: (§3)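 Clarithromycin MIC by broth microdilution following CLSI guidelines. Organisms were preincubated […], for 3 days before the assay. This allowed at least two generations, judged by the rise in turbidity. The MIC was read at the stated day, with incubation extended from day 3 to as long as 14 days.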

[6] = tested on: Mycobacteroides abscessus; test: Antimicrobial activity against Mycobacterium abscessus isolate MAB30 at day 14 preincubated with 0.1 ug/ml for 3 days by broth microdilution method; method in brief: as §1
[7] = tested on: Mycobacteroides abscessus; test: Antimicrobial activity against Mycobacterium abscessus isolate MC879-2 at day 7 preincubated with 0.1 ug/ml erythromycin for 3 days by broth microdilution method
[8] = tested on: Mycobacteroides abscessus; test: Antimicrobial activity against Mycobacterium abscessus isolate MC879 at day 7 by broth microdilution method; conditions: isolate MC879, 168 h; method in brief: as §3
[9] = tested on: Mycobacteroides abscessus; test: Antimicrobial activity against Mycobacterium abscessus isolate MC724 at day 9 preincubated with 0.1 ug/ml erythromycin for 3 days by broth microdilution method
Method in brief: (§4)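 To test inducible resistance, cultures were preincubated for 3 days in clarithromycin or erythromycin, within 0.01–1 μg/ml. The period was set so cultures passed at least two generations, judged by turbidity increase. Clarithromycin MIC was then determined by CLSI-conforming broth microdilution and read on the stated day, from day 3 up to 14.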

[10] = tested on: Mycobacteroides abscessus; test: Antimicrobial activity against Mycobacterium abscessus isolate MC879 at day 14 by broth microdilution method; conditions: isolate MC879, 336 h; method in brief: as §3
[11] = tested on: Mycobacteroides abscessus; test: Antimicrobial activity against Mycobacterium abscessus isolate MC724 at day 5 preincubated with 0.1 ug/ml for 3 days by broth microdilution method
Method in brief: (§5)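 Clinical M. abscessus isolates were preincubated for 3 days, either in medium alone or in clarithromycin or erythromycin at 0.01 to 1 μg/ml, allowing at least two generations of growth judged by turbidity. The clarithromycin MIC was then determined by CLSI-conforming broth microdilution, with plates read on day 3 and on extended incubation (days 5 to 14).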

[12] = tested on: Mycolicibacterium smegmatis; test: Antimicrobial activity against Mycobacterium smegmatis transformed with erm allele Mycobacterium abscessus isolate MC720 preincubated with 2 ug/ml erythromycin for 20 to 24 hrs by broth microdilution method
[13] = tested on: Mycobacteroides abscessus; test: Antimicrobial activity against Mycobacterium abscessus isolate MC724 at day 7 preincubated with 0.1 ug/ml for 3 days by broth microdilution method; method in brief: as §4
[14] = tested on: Mycobacteroides abscessus; test: Antimicrobial activity against Mycobacterium abscessus isolate MC724 at day 5 preincubated with 0.1 ug/ml erythromycin for 3 days by broth microdilution method; method in brief: as §5
[15] = tested on: Mycobacteroides abscessus; test: Antimicrobial activity against Mycobacterium abscessus isolate MC719 at day 5 preincubated with 0.1 ug/ml erythromycin for 3 days by broth microdilution method; method in brief: as §5
[16] = tested on: Mycobacteroides abscessus; test: Antimicrobial activity against Mycobacterium abscessus isolate MC1448 at day 3 preincubated with 0.1 ug/ml for 3 days by broth microdilution method; method in brief: as §2
[17] = tested on: Mycobacteroides abscessus; test: Antimicrobial activity against Mycobacterium abscessus isolate MC958 at day 5 by broth microdilution method; conditions: isolate MC958, 120 h; method in brief: as §3
[18] = tested on: Mycobacteroides abscessus; test: Antimicrobial activity against Mycobacterium abscessus isolate MAB30 at day 7 preincubated with 0.1 ug/ml for 3 days by broth microdilution method; method in brief: as §1
[19] = tested on: Mycobacteroides abscessus; test: Antimicrobial activity against Mycobacterium abscessus isolate MAB30 at day 9 by broth microdilution method; conditions: isolate MAB30, 216 h; method in brief: as §1
[20] = tested on: Mycobacteroides abscessus; test: Antimicrobial activity against Mycobacterium abscessus isolate MC879-2 at day 3 preincubated with 0.1 ug/ml erythromycin for 3 days by broth microdilution method
[21] = tested on: Mycobacteroides abscessus; test: Antimicrobial activity against Mycobacterium abscessus isolate MC879 on day 14 by broth microdilution method; conditions: isolate MC879, 336 h
[22] = tested on: Mycobacteroides abscessus; test: Antimicrobial activity against Mycobacterium abscessus isolate MC879 at day 9 preincubated with 0.1 ug/ml erythromycin for 3 days by broth microdilution method; method in brief: as §4
[23] = tested on: Mycobacteroides abscessus; test: Antimicrobial activity against Mycobacterium abscessus isolate MC1028 at day 5 by broth microdilution method; conditions: isolate MC1028, 120 h; method in brief: as §1
[24] = tested on: Mycobacteroides abscessus; test: Antimicrobial activity against Mycobacterium abscessus isolate MC1082 at day 14 by broth microdilution method; conditions: isolate MC1082, 336 h; method in brief: as §1
[25] = tested on: Mycobacteroides abscessus; test: Antimicrobial activity against Mycobacterium abscessus isolate MC723 at day 9 by broth microdilution method; conditions: isolate MC723, 216 h; method in brief: as §2
[26] = tested on: Mycobacteroides abscessus; test: Antimicrobial activity against Mycobacterium abscessus isolate MAB30 at day 3 by broth microdilution method; conditions: isolate MAB30, 72 h; method in brief: as §1
[27] = tested on: Mycobacteroides abscessus; test: Antimicrobial activity against Mycobacterium abscessus isolate MC1082 at day 7 by broth microdilution method; conditions: isolate MC1082, 168 h; method in brief: as §1
[28] = tested on: Mycobacteroides abscessus; test: Antimicrobial activity against Mycobacterium abscessus isolate MC1028 at day 14 by broth microdilution method; conditions: isolate MC1028, 336 h; method in brief: as §1
[29] = tested on: Mycobacteroides abscessus; test: Antimicrobial activity against Mycobacterium abscessus isolate MC879-2 at day 9 preincubated with 0.1 ug/ml for 3 days by broth microdilution method
[30] = tested on: Mycobacteroides abscessus; test: Antimicrobial activity against Mycobacterium abscessus isolate MC879-2 at day 9 by broth microdilution method; conditions: isolate MC879-2, 216 h
[31] = tested on: Mycobacteroides abscessus; test: Antimicrobial activity against Mycobacterium abscessus isolate MC879 at day 14 preincubated with 0.1 ug/ml erythromycin for 3 days by broth microdilution method; method in brief: as §4
[32] = tested on: Mycobacteroides abscessus; test: Antimicrobial activity against Mycobacterium abscessus isolate MC724 at day 3 preincubated with 0.1 ug/ml for 3 days by broth microdilution method; method in brief: as §4
[33] = tested on: Mycobacteroides abscessus; test: Antimicrobial activity against Mycobacterium abscessus isolate MC1448 at day 5 preincubated with 0.1 ug/ml erythromycin for 3 days by broth microdilution method; method in brief: as §2
[34] = tested on: Mycolicibacterium smegmatis; test: Antimicrobial activity against Mycobacterium smegmatis transformed with erm allele Mycobacterium abscessus isolate MC958 by broth microdilution method
[35] = tested on: Mycobacteroides abscessus; test: Antimicrobial activity against Mycobacterium abscessus isolate MC724 at day 14 preincubated with 0.1 ug/ml for 3 days by broth microdilution method; method in brief: as §2
[36] = tested on: Mycobacteroides abscessus; test: Antimicrobial activity against Mycobacterium abscessus isolate MC1082 at day 9 by broth microdilution method; conditions: isolate MC1082, 216 h; method in brief: as §1

**Q.** With `CC[C@H]1OC(=O)[C@H](C)[C@@H](O[C@H]2C[C@@](C)(OC)[C@@H](O)[C@H](C)O2)[C@H](C)[C@@H](O[C@@H]2O[C@H](C)C[C@H](N(C)C)[C@H]2O)[C@](C)(OC)C[C@@H](C)C(=O)[C@H](C)[C@@H](O)[C@]1(C)O` [CLARITHROMYCIN] as the compound, how does the MIC [1] read?
**A.** The MIC was no more than 0.5 µg/mL.

**Q.** And the MIC [2]?
**A.** Its MIC is no more than 0.5 µg/mL.

**Q.** What about the MIC [3] of the same compound?
**A.** Its MIC is no more than 0.5 µg/mL.

**Q.** What about the MIC [4] of the same compound?
**A.** Its MIC is greater than 32 µg/mL.

**Q.** What about the MIC [5] of the same compound?
**A.** The MIC was greater than 32 µg/mL.

**Q.** And the MIC [6]?
**A.** The MIC was no more than 0.5 µg/mL.

**Q.** What about the MIC [7] of the same compound?
**A.** The MIC was greater than 32 µg/mL.

**Q.** What about the MIC [8] of the same compound?
**A.** The MIC was 8 µg/mL (≈ 10.7 µM).

**Q.** And the MIC [9]?
**A.** The MIC was greater than 32 µg/mL.

**Q.** What about the MIC [10] of the same compound?
**A.** The MIC was greater than 32 µg/mL.

**Q.** What about the MIC [11] of the same compound?
**A.** The MIC was 4 µg/mL (≈ 5.35 µM).

**Q.** What about the MIC [12] of the same compound?
**A.** Its MIC is 16 µg/mL.

**Q.** What about the MIC [13] of the same compound?
**A.** The MIC was greater than 32 µg/mL.

**Q.** And the MIC [14]?
**A.** The MIC was 4 µg/mL.

**Q.** And the MIC [15]?
**A.** The MIC was 4 µg/mL.

**Q.** What about the MIC [16] of the same compound?
**A.** The MIC was greater than 32 µg/mL.

**Q.** And the MIC [17]?
**A.** The MIC was 1 µg/mL (≈ 1.34 µM).

**Q.** What about the MIC [18] of the same compound?
**A.** The MIC was no more than 0.5 µg/mL.

**Q.** What about the MIC [19] of the same compound?
**A.** The MIC was no more than 0.5 µg/mL.

**Q.** And the MIC [20]?
**A.** The MIC was greater than 32 µg/mL.

**Q.** What about the MIC [21] of the same compound?
**A.** Its MIC is 32 µg/mL (≈ 42.8 µM).

**Q.** And the MIC [22]?
**A.** Its MIC is greater than 32 µg/mL.

**Q.** And the MIC [23]?
**A.** The MIC was no more than 0.5 µg/mL.

**Q.** What about the MIC [24] of the same compound?
**A.** Its MIC is no more than 0.5 µg/mL.

**Q.** What about the MIC [25] of the same compound?
**A.** Its MIC is greater than 32 µg/mL.

**Q.** And the MIC [26]?
**A.** Its MIC is no more than 0.5 µg/mL.

**Q.** And the MIC [27]?
**A.** Its MIC is no more than 0.5 µg/mL.

**Q.** And the MIC [28]?
**A.** Its MIC is no more than 0.5 µg/mL.

**Q.** And the MIC [29]?
**A.** Its MIC is greater than 32 µg/mL.

**Q.** What about the MIC [30] of the same compound?
**A.** The MIC was greater than 32 µg/mL.

**Q.** What about the MIC [31] of the same compound?
**A.** Its MIC is greater than 32 µg/mL.

**Q.** And the MIC [32]?
**A.** The MIC was no more than 0.5 µg/mL.

**Q.** What about the MIC [33] of the same compound?
**A.** The MIC was greater than 32 µg/mL.

**Q.** What about the MIC [34] of the same compound?
**A.** Its MIC is 2 µg/mL (≈ 2.67 µM).

**Q.** What about the MIC [35] of the same compound?
**A.** The MIC was greater than 32 µg/mL.

**Q.** And the MIC [36]?
**A.** Its MIC is no more than 0.5 µg/mL.
